Compound activity as filed in PubChem.
S1P2 blocker: human S1P2 receptor antagonists, primary screen, cell-based | inhibition, % at 5 µM | cell-based S1P2 antagonist assay, inhibition at 5 uM | AID 736, 2007 | 97,000 compounds, 0.21% hits; in the data active = inhibition above about 45%;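 also: CRE beta-lactamase reporter cells expressing human S1P2 stimulated with S1P; 0% = agonist at EC80 alone and 100% = agonist plus reference antagonist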
S1P2 ag: S1P2 receptor agonists, primary screen, cell-based | Sphingosine 1-phosphate receptor 2 (Homo sapiens), O95136 | S1P2-expressing cell line, agonist reporter read-out | activation, % at 4.5 µM | 97,000 compounds, 0.46% hits | AID 729, 2007; in the data active = activation above about 16%;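 also: 0% = vehicle low control and 100% = maximal reference agonist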
EphB4 antag: EphB4-ephrin-B2 interaction antagonists, primary screen, biochemical, TNYL-RAW peptide probe, fluorescence polarization; Ephrin type-B receptor 4 (Homo sapiens), P54760; EphB4 LBD / TNYL-RAW-Alexa532 peptide; inhibition, % at 7 µM; 97,000 compounds, 0.15% hits;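 active = inhibition above the screen-wide mean inhibition plus 3 SD, cut at about 15% in these data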;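 also: 0% = DMSO wells and 100% = excess unlabeled TNYL-RAW peptide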
Rev-RRE block: HIV-1 Rev-RRE binding inhibitors, primary screen, biochemical, FRET, protein-RNA interaction; Rev peptide-RRE RNA binding; inhibition, % at 8 µM; 97,000 compounds, 0.79% hits; AID 704, 2007;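 active = inhibition above the screen-wide mean plus 3 SD, cut at about 35% in these data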;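 also: 0% = median DMSO wells and 100% = median Neomycin B control wells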
Target sequence (P05866 whole entry, looked up): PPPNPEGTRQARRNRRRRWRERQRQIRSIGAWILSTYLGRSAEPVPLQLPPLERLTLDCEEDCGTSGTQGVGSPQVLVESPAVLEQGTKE
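Test system: Cy5-tagged RRE RNA duplex with fluorescein-tagged Rev peptide; Probe or stimulus: labelled Rev peptide; Schedule: 5 min preincubation and 15 min binding, 25 °C; Signal: FRET fluorescence readout; Evaluation: % inhibition from 671/540 nm acceptor-to-donor ratio, scaled between controls; Control set: DMSO and neomycin B.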
GALR2 antag: GALR2 antagonists in receptor-expressing cells, primary screen. antagonist mode. inhibition, % at 4 µM. 140,000 compounds, 0.39% hits. AID 828, 2007; in the data active = inhibition above about 27%;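 also: cells stimulated with galanin 1-16 at roughly its EC80; 0% = agonist challenge control and 100% = basal control without agonist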
Target sequence (O43603 whole entry, looked up): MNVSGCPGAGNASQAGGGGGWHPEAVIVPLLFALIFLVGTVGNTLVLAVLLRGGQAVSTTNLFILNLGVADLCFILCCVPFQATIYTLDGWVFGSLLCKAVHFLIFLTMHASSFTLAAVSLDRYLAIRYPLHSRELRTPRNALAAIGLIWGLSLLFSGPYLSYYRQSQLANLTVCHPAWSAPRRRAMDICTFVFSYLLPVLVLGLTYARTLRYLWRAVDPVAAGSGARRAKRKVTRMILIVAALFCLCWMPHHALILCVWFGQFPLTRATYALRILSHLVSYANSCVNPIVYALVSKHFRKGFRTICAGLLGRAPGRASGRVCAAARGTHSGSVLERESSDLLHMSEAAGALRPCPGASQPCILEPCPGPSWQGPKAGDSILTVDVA
GALR2 agonist: GALR2 receptor agonists, primary screen, cell-based | Galanin receptor type 2 (Homo sapiens), O43603 | activation, % (concentration not given with the values) | GALR2-expressing cells, agonist activation read-out | 140,000 compounds, 0.48% hits | AID 803, 2007; in the data active = activation above about 5%, passing the limit was not always enough;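 also: 0% = vehicle buffer wells and 100% = reference agonist at full effect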
The depositor's hits bear a star; i = inactive; . = not tested or not shown; [ ] = another dose, or the depositor's remark. In the library only some 1.7% were active in any assay of this set; here they are far more common.

SMILES	S1P2 blocker	S1P2 ag	EphB4 antag	Rev-RRE block	GALR2 antag	GALR2 agonist
COC(=O)C1CCN(C(=O)COC(=O)CC(NC(C)=O)c2ccccc2)CC1 (stereo not drawn)	-4	-1	5	6	1	-1
ClC(Cl)(c1nnnn1-c1ccccc1)c1nnnn1-c1ccccc1	.	.	.	.	22	0
COc1ccc(/C=N/NC(=O)c2ccc(COc3ccccc3Cl)o2)c(OC)c1C	.	.	.	.	0	8.0*
Cc1ccc(S(=O)(=O)c2c(N)n(Cc3ccco3)c3nc4ccccc4nc23)cc1C	-17	1	2	26	9	1
Clc1ccc2oc(-c3cccnc3NCc3ccccc3)nc2c1	-18	25*	3	13	-13	3
CCN1c2ccccc2NC2C1C(C(C)=O)C(=O)N2c1ccc(Cl)cc1 (stereo not drawn)	3	-1	5	50*	1	-1
COC(=O)C1=CN(Cc2cccs2)C=C(C(=O)OC)C1c1cccc(OC)c1OC	-9	21*	4	1	-10	1
CCCSc1nc2sc3c(c2c(=O)[nH]1)CCN(Cc1ccccc1)C3	-7	-4	2	92*[fluorescence artefact?]	7	0
CC(=O)N(Cc1cc(=O)[nH]c2ccccc12)c1ccc(C)cc1	i	-6	6	6	-1	-1
CCn1c(CSc2nnc(-c3cccnc3)n2-c2ccccc2C)nc2cc(C(=O)O)ccc21	-21	-5	30*[fluorescence artefact?]	-16	-18	-1
CCCC1=C(C(=O)OCC)C(c2ccc(N(C)C)cc2)n2ncnc2N1 (stereo not drawn)	-8	-5	-3	3	-3	1
N#CC1=C(N)C(C#N)(C#N)[C@H](c2c(F)cccc2F)[C@H]2CC3(CC=C12)OCCO3	16	-2	-1	56*	-3	-1
O=c1[nH][nH]c(-c2ccccc2)c1C=Nc1cccc(Cl)c1	25	-2	0	0	0	-2
CCOC(=O)c1ccc(NC(=O)Nc2ccc(F)cc2)cc1	19	22*	7	16	-6	0
O=C1SC(SCc2ccccc2)=N/C1=C\c1ccco1	11	-9	1	14	12	-2
CN(Cc1ccccc1)c1nc(N)c([N+](=O)[O-])c(Nc2cccc(F)c2)n1	-60	22*	0	22	1	-4
Cc1cc(NC(c2ccc(Cl)cc2)c2ccc3cccnc3c2O)no1 (stereo not drawn)	6	-5	16*	8	15	-1
CC1CCC/C(=N\NC(=O)COc2ccccc2Cl)C1 (stereo not drawn)	.	.	.	.	-2	-1
COc1ccc(-c2cn(-c3ccc(C)cc3)c(=O)n2CC(=O)Nc2cccc(F)c2)cc1	-19	-5	0	-7	-20	15*
CCN(CC)CC(=O)N1N=C(c2cccs2)CC1c1ccco1 (stereo not drawn)	4	-1	4	7	0	-2
COc1ccc(C(=O)NC(NC(=S)Nc2ccc(S(N)(=O)=O)cc2)C(Cl)(Cl)Cl)cc1 (stereo not drawn)	23	-6	4	-1	-7	-1
N=c1c(C(=O)NCc2ccco2)cc2c(=O)n3ccccc3nc2n1Cc1ccc(Cl)cc1	-37	29*	2	19	-23	5.2*
COc1cc2c(cc1OC)C(CC#N)=NC(C)(C)C2	-46	18*	4	1	-3	-2
COc1cc2c(cc1OC)C(=S)NC(C)(C)C2	-31	-1	4	5	-1	-1
Cn1cccc1/C=C1\CC(C(C)(C)C)C/C(=C\c2cccn2C)C1=O (stereo not drawn)	15	-10	3	125*[fluorescence artefact?]	-8	-3
SMILES	S1P2 blocker	S1P2 ag	EphB4 antag	Rev-RRE block	GALR2 antag	GALR2 agonist
COC(=O)c1cc2c(C)cc3ccc(C)cn3c-2c1C(=O)OC	-25	-6	-1	36*	18	1
Cc1ccc(S(=O)(=O)N2CCCC2C(=O)Oc2ccccc2)cc1 (stereo not drawn)	-2	36*	-2	2	0	0
CCOC(=O)CC1=C(C(=O)OCC)C(c2ccc(C)o2)C(C#N)=C(N)O1 (stereo not drawn)	4	-3	9	16	-2	2
COC(=O)[C@H]1CCCN1C(=O)Nc1cccc(Oc2c(F)c(F)c(F)c(F)c2F)c1	2	-4	-3	3	8	14*
CCOC(=O)Cc1csc(NC(=O)c2ccc(Cl)nc2)n1	6	-4	4	41*	-1	2
CCCn1c(C)cc(C(=O)COC(=O)c2cc(S(=O)(=O)NCC(C)C)c(Cl)cc2Cl)c1C	-6	29*	-2	4	-11	-1
COC(=O)c1ccc(NC(=O)CCn2c(=O)oc3ccccc32)cc1	1	-2	2	0	-5	0
Cc1ccc2cc(/C=C3\N=C(c4ccccc4)OC3=O)c(N3CCOCC3)nc2c1	9	-5	-1	39*	5	0
Cc1ccccc1C(=O)NC(C)c1ccc2c(c1)CCCC2 (stereo not drawn)	9	-2	4	7	-2	-2
Cc1ccc(C2CC(=O)N3CN(c4ccc(Br)cc4)CSC3=C2C#N)o1 (stereo not drawn)	-12	1	3	45*	-10	-2
COc1cccc(C(=O)N/N=C2\SCC(=O)N2Cc2ccc3c(c2)OCO3)c1	14	-5	2	0	-2	-2
CCC(Nc1ccc(OC)cc1)C(=O)N/N=C/c1ccc([N+](=O)[O-])cc1 (stereo not drawn)	.	.	.	.	-14	0
Cc1cc(NCCOCCO)n2ncc(-c3ccc(Cl)cc3)c2n1	-42	18*	-1	11	-7	-1
COc1cc(-c2nc3n(n2)C(c2cccc(OC)c2OC)C2=C(CCCC2=O)N3)cc(OC)c1OC (stereo not drawn)	-38	27*	-4	-3	-3	0
N#C/C(=C/c1ccc(N2CCCCC2)o1)C(=O)Nc1ccc2ccccc2c1	.	.	.	.	4	-1
CCOc1ncccc1C(=O)OCC(=O)Nc1cc(C)ccc1C	-1	21*	2	7	7	-3
Cn1nc(C(=O)N2CCOCC2)c([N+](=O)[O-])c1C(=O)N1CCOCC1	.	.	.	.	-6	0
COc1ccc(/C=C/C(=O)Nc2ccc(OC)nc2)cc1	.	.	.	.	8	-1
CCn1c(CSc2nnc3ccccn23)nc2cc(C(=O)O)ccc21	13	-7	27*[fluorescence artefact?]	9	4	-2
O=c1/c(=C\c2ccc(O)cc2)sc2n1C(c1ccccc1)C(c1ccccc1)=NN=2 (stereo not drawn)	25	-8	0	41*	7	-2
C=CCn1c(C)c(C(C)=O)c(N2CCN(c3ccccc3)CC2)nc1=S	4	-14	-5	82*[fluorescence artefact?]	3	-2
CCOc1cc(/C=N/n2cnnc2)ccc1OC(=O)c1cccc([N+](=O)[O-])c1	-6	-1	12	19	-2	-1
